Results: ChEMBL document CHEMBL4425104, “Structure-Based Design of Potent Nicotinamide Phosphoribosyltransferase Inhibitors with Promising in Vitro and in Vivo Antitumor Activities” (J Med Chem, 2016)
pIC50: −log10 of the molar value.

What was measured:
[1] = tested on: MCF7; experiment: Cytotoxicity against human MCF7 cells assessed as cell growth inhibition after 72 hrs by CCK-8 assay; format: functional; details: MCF7, 72 h
Outline: (§1)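 HeLa, MCF7, H1975, U937 and MDA-MB-231 kept in RPMI or DMEM with 10% FBS and 1% pen/strep at 37 °C, 5% CO2. Seeded at 400-800 cells/well in 384-well format, exposed to a concentration series or solvent control for 72 h. CCK-8 added, absorbance read at 450 nm, IC50 fitted from dose-response curves.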

[2] = target: T1, Nicotinamide phosphoribosyltransferase (Homo sapiens, UniProt P43490); experiment: Inhibition of recombinant NAMPT (unknown origin) using nicotinamide as substrate measured every 5 mins for 30 mins in presence of recombinant NMNAT1
T1 sequence (P43490 whole entry): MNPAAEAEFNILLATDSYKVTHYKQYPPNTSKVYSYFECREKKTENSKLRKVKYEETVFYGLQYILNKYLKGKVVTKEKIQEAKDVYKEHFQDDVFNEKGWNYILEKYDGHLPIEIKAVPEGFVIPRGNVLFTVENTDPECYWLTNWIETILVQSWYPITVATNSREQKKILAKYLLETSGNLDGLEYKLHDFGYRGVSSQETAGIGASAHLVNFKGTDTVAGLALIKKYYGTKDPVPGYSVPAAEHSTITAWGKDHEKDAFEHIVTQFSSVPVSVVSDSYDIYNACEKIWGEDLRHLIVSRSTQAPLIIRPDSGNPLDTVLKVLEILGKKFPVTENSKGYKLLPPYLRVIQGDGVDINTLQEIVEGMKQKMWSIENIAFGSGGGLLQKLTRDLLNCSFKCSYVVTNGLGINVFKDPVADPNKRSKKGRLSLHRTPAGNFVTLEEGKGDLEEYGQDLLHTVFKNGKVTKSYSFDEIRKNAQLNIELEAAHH

[3] = tested on: U-937; experiment: Cytotoxicity against human U937 cells assessed as cell growth inhibition after 72 hrs by CCK-8 assay; format: functional; details: U-937, 72 h; outline: as §1
[4] = tested on: MDA-MB-231; experiment: Cytotoxicity against human MDA-MB-231 cells assessed as cell growth inhibition after 72 hrs by CCK-8 assay; format: functional; details: MDA-MB-231, 72 h; outline: as §1
[5] = tested on: HeLa; experiment: Cytotoxicity against human HeLa cells assessed as cell growth inhibition after 72 hrs by CCK-8 assay; format: functional; outline: as §1
[6] = tested on: NCI-H1975; experiment: Cytotoxicity against human NCI-H1975 cells assessed as cell growth inhibition after 72 hrs by CCK-8 assay; format: functional; details: NCI-H1975, 72 h; outline: as §1
[7] = Tmax in Sprague-Dawley rat at 5 mg/kg, iv by LC-MS analysis; format: ADME, organism-based; details: in vivo
[8] = Cmax in Sprague-Dawley rat at 25 mg/kg, po measured up to 24 hrs by LC-MS analysis; format: ADME, organism-based; design: dose 25 mg/kg, route oral; details: in vivo
[9] = Half life in Sprague-Dawley rat at 25 mg/kg, po by LC-MS analysis; format: ADME, organism-based; details: in vivo
[10] = tested on: MDA-MB-231; experiment: Antitumor activity against human MDA-MB-231 cells xenografted in nude SCID mouse assessed as tumor growth inhibition at 15 mg/kg, iv qd administered 4 days per week for 4 weeks; format: functional; details: MDA-MB-231, iv, read-out: TGI
Outline: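 Female SCID nude mice, 6 weeks old, given 1 × 10^6 MDA-MB-231 cells into the lower left mammary fat pad. At 100–300 mm3 tumours, randomised to groups of n = 5 and dosed i.v. at 15 mg/kg or vehicle 4 days a week. Volume = L × W²/2; TGI = [1 − (T − T0)/(C − C0)] × 100 from mean volumes; body weight followed.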

[11] = target: T1, Nicotinamide phosphoribosyltransferase; experiment: Inhibition of NAMPT in human MCF7 cells assessed as decrease in NAD production after 24 hrs by NAD/NADH Glo assay; format: cell-based
Outline: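 MCF-7 cells serum-starved over 12 h, then treated with compound or vehicle for 24 h. Washed in ice-cold PBS, lysed in 1% DTAB in 0.2 N NaOH diluted 1:1 with PBS, frozen at -80 °C.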

[12] = Ratio of Cmax in Sprague-Dawley rat to IC50 for NAMPT in human MCF7 cells; format: ADME, cell-based
[13] = Half life in Sprague-Dawley rat at 5 mg/kg, iv by LC-MS analysis; format: ADME, organism-based; details: in vivo
[14] = Toxicity in nude SCID mouse assessed as mortality at 15 mg/kg, iv qd administered 4 days per week for 4 weeks; format: organism-based; details: in vivo
Outline: (§2)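 Female SCID nude mice (6 weeks) bearing MDA-MB-231 orthotopic tumours (1 × 10^6 cells in lower left mammary fat pad). Randomised at tumour volume 100–300 mm3 into vehicle or treatment groups (n = 5). Dosing 15 mg/kg i.v., 4 days a week. Vehicle elsewhere given as 2% DMSO, 4% EtOH, 4% castor oil, 90% water. Body weight and mortality recorded during treatment.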

[15] = Plasma clearance in Sprague-Dawley rat at 25 mg/kg, po measured up to 24 hrs by LC-MS analysis; format: ADME, organism-based
[16] = Plasma clearance in Sprague-Dawley rat at 5 mg/kg, iv measured up to 24 hrs by LC-MS analysis; format: ADME, organism-based
[17] = Toxicity in nude SCID mouse assessed as body weight loss at 15 mg/kg, iv qd administered 4 days per week for 4 weeks; format: organism-based; details: in vivo; outline: as §2
[18] = AUC (0 to infinity) in Sprague-Dawley rat at 25 mg/kg, po measured up to 24 hrs by LC-MS analysis; format: ADME, organism-based; design: dose 25 mg/kg, route oral, time infinity; details: in vivo
[19] = Cmax in Sprague-Dawley rat at 5 mg/kg, iv measured up to 24 hrs by LC-MS analysis; format: ADME, organism-based; design: dose 5 mg/kg, route intravenous; details: in vivo
[20] = Tmax in Sprague-Dawley rat at 25 mg/kg, po by LC-MS analysis; format: ADME, organism-based; details: in vivo
[21] = Oral bioavailability in Sprague-Dawley rat at 25 mg/kg measured up to 24 hrs by LC-MS analysis; format: ADME, organism-based; details: in vivo
[22] = AUC (0 to infinity) in Sprague-Dawley rat at 5 mg/kg, iv measured up to 24 hrs by LC-MS analysis; format: ADME, organism-based; design: dose 5 mg/kg, time infinity, route intravenous; details: in vivo

| pIC50 [2] | Compound | GI50 [1] [nM] | GI50 [3] [nM] | GI50 [4] [nM] | GI50 [5] [nM] | GI50 [6] [nM] | also measured |
| --- | --- | --- | --- | --- | --- | --- | --- |
| 7.28 | CC(C)N(CCc1c[nH]c2ccccc12)Cc1ccc(CCCCCCCNC(=O)/C=C/c2cccnc2)cc1 | 0.74 | 0.75 | 0.84 | 2.64 | 4.2 |  |
| 7.17 | CC(C)N(CCc1c[nH]c2ccccc12)Cc1ccc(CCCCCNC(=O)/C=C/c2cccnc2)cc1 | 0.63 | 0.61 | 0.89 | 3.23 | 4.2 |  |
| 6.15 | CC(C)N(CCc1c[nH]c2ccccc12)Cc1ccc(CCCNC(=O)/C=C/c2cccnc2)cc1 | 22.4 | 24.2 | 30.5 | 90.7 | 79.7 |  |
| 6.11 | CN(CCc1c[nH]c2ccccc12)Cc1ccc(CCCNC(=O)/C=C/c2cccnc2)cc1 | 75.4 | 69.1 | 84.7 | 250 | 224 |  |
| 6.42 | CC(C)N(CCc1cccc(C(F)(F)F)c1)Cc1ccc(CCCCCNC(=O)/C=C/c2cccnc2)cc1 | 2.41 | 5.1 | 6.92 | 15.2 | 26.2 |  |
| 7.26 | COc1ccc(CCN(Cc2ccc(CCCCCNC(=O)/C=C/c3cccnc3)cc2)C(C)C)cc1 | 1.38 | 2.12 | 2.86 | 6.95 | 9.87 |  |
| 6.83 | CC(C)N(CCc1ccc(F)cc1)Cc1ccc(CCCCCNC(=O)/C=C/c2cccnc2)cc1 | 7.37 | 7.67 | 13.6 | 20.9 | 34.1 |  |
| 6.74 | O=C(/C=C/c1cccnc1)NCCCc1ccc(CN(CCO)CCc2c[nH]c3ccccc23)cc1 | 18.1 | 18.3 | 31.4 | 69.4 | 107 |  |
| 6.92 | Cc1[nH]c2ccccc2c1CCN(Cc1ccc(CCCCCNC(=O)/C=C/c2cccnc2)cc1)C(C)C | 1.67 | 1.58 | 3.03 | 7.93 | 13.3 |  |
| 5.85 | O=C(/C=C/c1cccnc1)NCCCc1ccc(CNCCc2c[nH]c3ccccc23)cc1 | 86.9 | 187 | 358 | 405 | 963 |  |

The next lines start with the compound.

| Compound | pIC50 [2] | GI50 [1] [nM] | GI50 [3] [nM] | GI50 [4] [nM] | GI50 [5] [nM] | GI50 [6] [nM] | also measured |
| --- | --- | --- | --- | --- | --- | --- | --- |
| CCN(CCc1c[nH]c2ccccc12)Cc1ccc(CCCNC(=O)/C=C/c2cccnc2)cc1 | 6.06 | 41 | 48.3 | 76.4 | 200 | 314 |  |
| CC(C)N(Cc1ccccc1)Cc1ccc(CCCCCNC(=O)/C=C/c2cccnc2)cc1 | 7.08 | 6.37 | 11.1 | 12.6 | 40.1 | 49 |  |
| CC(C)N(CCc1ccc(C(F)(F)F)cc1)Cc1ccc(CCCCCNC(=O)/C=C/c2cccnc2)cc1 | 6.44 | 1.6 | 1.57 | 2.4 | 8.98 | 9.54 |  |
| Cc1ccc(CCN(Cc2ccc(CCCCCNC(=O)/C=C/c3cccnc3)cc2)C(C)C)cc1 | 7.00 | 5.53 | 8.73 | 7.19 | 26.6 | 39.2 |  |
| O=C(/C=C/c1cccnc1)NCCCc1ccc(CN(CCc2c[nH]c3ccccc23)Cc2ccccc2)cc1 | 6.00 | 101 | 85.2 | 269 | 379 | 514 |  |
| CC(C)N(CCc1ccccc1)Cc1ccc(CCCCCNC(=O)/C=C/c2cccnc2)cc1 | 6.55 | 7.18 | 6.21 | 10.1 | 19.6 | 61.3 |  |
| CC(C)(C)OC(=O)N(CCc1c[nH]c2ccccc12)Cc1ccc(CCCNC(=O)/C=C/c2cccnc2)cc1 | 6.15 | 85.5 | 54.3 | 123 | 288 | 399 |  |
| CCCN(CCc1c[nH]c2ccccc12)Cc1ccc(CCCNC(=O)/C=C/c2cccnc2)cc1 | 6.26 | 23.8 | 28.1 | 36 | 55.7 | 109 |  |
| CC(C)N(CCc1c[nH]c2ccccc12)Cc1ccc(NCCCCCNC(=O)/C=C/c2cccnc2)cc1 | 7.60 | 0.13 | 0.25 | 0.15 | 0.5 | 1.61 | Tmax [7]: 1.98 min; Cmax [8]: 108 ng/mL; half-life [9]: 2.37 h; inhibition in vivo at 15 mg/kg [10]: 73.8%; pIC50 [11]: 9.81; Ratio [12]: 500; half-life [13]: 1.55 h; Activity [14]: Non-Toxic; CL/F [15]: 1140 mL/min/kg; clearance [16]: 49 mL/min/kg; Activity [17]: Non-Toxic; AUC(0-inf) [18]: 374 ng·h/mL; Cmax [19]: 3790 ng/mL; Tmax [20]: 2 h; bioavailability [21]: 4.4%; AUC(0-inf) [22]: 1710 ng·h/mL |
| CC(C)N(CCc1ccsc1)Cc1ccc(CCCCCNC(=O)/C=C/c2cccnc2)cc1 | 6.71 | 8.47 | 14.8 | 23.6 | 43.7 | 71.8 |  |
| CC(C)N(CCc1c[nH]c2ccccc12)Cc1ccc(CNC(=O)/C=C/c2cccnc2)cc1 | 6.67 | 75.1 | 77.9 | 134 | 173 | 335 |  |
| O=C(/C=C/c1cccnc1)NCCCCC1CCN(C(=O)c2ccccc2)CC1 [DAPORINAD] |  | 0.29 | 0.36 | 0.78 | 1.34 | 3.95 |  |
| CC(=O)O[C@H]1C(=O)[C@@]2(C)[C@H]([C@H](OC(=O)c3ccccc3)[C@]3(O)C[C@H](OC(=O)[C@H](O)[C@@H](NC(=O)c4ccccc4)c4ccccc4)C(C)=C1C3(C)C)[C@]1(OC(C)=O)CO[C@@H]1C[C@@H]2O [PACLITAXEL] |  | 4.38 | 2.12 | 8.67 | 2.34 | 5.77 |  |
